# The EternaBench riboswitch data
# Test system: MS2 coat protein
# Experiment: apparent Kd, MS2 coat protein; higher = weaker binding; RNA-MaP array; FMN 200 µM where present
# Procedure, shortened: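 Designs were transcribed by stalled E. coli RNA polymerase on Illumina sequencing-chip clusters. They were titrated with SNAP-549-labelled MS2 coat protein from 0.7 or 1.5 nM, doubling to 3 µM, without and then with constant ligand. Buffer: 100 mM Tris-HCl pH 7.5, 80 mM KCl, 4 mM MgCl2, BSA, DTT, yeast tRNA, Tween-20. Green signal was normalised to red-channel RNA signal and control-cluster median Fmax. Apparent Kd is the median of filtered per-cluster binding-curve fits.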
# [1] = designed as: OFF switch for flavin mononucleotide, no ligand
# [2] = ligand present: flavin mononucleotide, designed as: OFF switch for flavin mononucleotide
# [3] = designed as: ON switch for flavin mononucleotide, no ligand
# [4] = ligand present: flavin mononucleotide, designed as: ON switch for flavin mononucleotide
Sequence,apparent Kd [1],apparent Kd [2],apparent Kd [3],apparent Kd [4]
GAGAAGUCAGGAUAUGCAUGGCGGGACUUGCGUCGUGGCGUGCAGAAGGGACAUGAGGAUCACCCAUGUGGAGC,114 nM,161 nM,,
AUAUAGGCUAACAUGAGGAUCACCCAUGUGUUAUACUUAAUAUAGGAUAUGUUUAUACUUUUUGGGCAGAAGGAUGGCCUAUAU,,,36.4 nM,27.3 nM
GAAUGCCUGUCGAUGCUCGACAUGAGGAUCACCCAUGUAUAGCAGGAUAUGCAGAACUGACUCGUGCAGAAGGGCUAUACCUAA,18.8 nM,47.7 nM,,
GGAAAUCAUGUAGGAUAUGCAUGGCGAAGCUACGCAGAAGGACAUGAGGAUCACCCAUGUUCUGGCUACCGAGUUCGGUGGCAA,22.5 nM,104 nM,,
UGAACCUUCACAGGAUAUCAUGCGAAAAUUGCGUGAGAAGGGUGAAUAUGGUGUUCAUAGUUGCACAUGAGGAUCACCCAUGUA,,,191 nM,128 nM
UUGUUUCGUCAUUAACAUGAGGAUCACCCAUGUAUCGACUCAAAGGAUAUAUAUGCUUGUUUGCAAUAGAAGGUUGAUUGUUGU,,,27.9 nM,26.5 nM
CGGCGACAUGAGGAUCACCCAUGUCAAGAGUGGUCAGGAUAUGGUAUGAGAUGAGUAUGGCCAGAAGGGACAUAAG,,,29.1 nM,21.2 nM
GCAGCACAGAUUUACAUGAGGAUCACCCAUGUCUAUUAAGAUGAGGAUAUGCAUCGAAUGAAGUUGCAGAAGGCAUUGUGCUGC,,,6.77 nM,5.78 nM
UUUCAGUCAGGAUAUCGUUAAUUUAAUUGUUUGUAUUAGUUCGAGAAGGGACAUGAGGAUCACCCAUGUACUCU,19.6 nM,20 nM,,
GCCAUCGCAUGAGGAUAUGCUCGGGUUUCCCGAGCAGAAGGCAUGUGAUAACACAUGAGGAUCACCCAUGUAGUUAAGAUGGCA,,,5.69 nM,4.83 nM
ACAUGAGGAUCACCCAUGUAGAAUGAAGAAGGUAGAUACUUGAGGCUCACCCAUGUACAUAGGACUAAGGAUAUUCUAAUAAUU,,,25 nM,22 nM
AAUUCACAUGAGGAUCACCCAUGUCAGGAUAUGGUUUCACGUGUUUCUUUGCUUGAGGCCAGAAGGGACAGCUA,71.8 nM,94.4 nM,,
UGCAGACGAGGAUAUAGAUUUAAGUACAUGAGGAUCACCCAUGUGCAUAUGUAUUUAGAUUUAGAAGGCGUCUGCU,415 nM,383 nM,,
CCUGAGUCAGGAUAUUGUACCAGCCUGAAGCCAGGCUGACCCAAGAAGGGACAUGAGGAUCACCCAUGUGAAAA,27 nM,25.6 nM,,
CCUCCACAUGAGGAUCACCCAUGUCAGGAUAUCGUGUGUUUUUUUUCGGUCUUUCGUGCGAGAAGGGACGUCUG,27.4 nM,29.9 nM,,
AGCACGUCAGGAUAUCUGAUGUCUAACUUCGGUUAGACAUCAGAGAAGGGACAUGAGGAUCACCCAUGUGCAAA,60.6 nM,77.9 nM,,
GUACGUGGACAGAAGGUGACAUGAGGAUCACCCAUGUUAGUUCGGGUACGAGCGAUCCGCGUGAUUGAGGAUAUGUCUGCGGGC,69.1 nM,175 nM,,
GGGUACAUCGGAGGAUAUCAUGUAAAUACAUGAGGAUCACCCAUGUCCAUGGAGACAUCGGAGAUUGAGAAGGCCGAUGUACCG,,,171 nM,203 nM
UGAAUGGUGAUAGGAUAUACAUGAGGAAUCCUCGUAGAAGGAUCACGACAUGAGGAUCACCCAUGUAGCCGUCCGUAGACGGCC,,,227 nM,470 nM
GGGUACAUCGGAGGAUAUCAUGUAAAUACAUGAGGAUCACCCAUGUAGAUGGAGACAUCGGAGAUUGAGAAGGCCGAUGUACCG,,,7.69 nM,5.84 nM
UAGAGCGCUUGAGGAUAUCGUUUUGUGAUGGUACUCAUGCCUGUUACAUGAGGAUCACCCAUGUACGAGAAGGCAGGCCGUUAG,58.1 nM,30.5 nM,,
UAGUUAUUCACAGGAUAUCGCCUCUUAUUACAUGAGGAUCACCCAUGUUUAGUUAGUUACAUGUUCGAGAAGGGUGUAGUUGUU,554 nM,819 nM,,
GCUGACGUAGGAUAUCAAUAGCCUCACAUGAGGAUCACCCAUGUCGGUAGGUGUACUGGAUGAGAAGGACGUCGUU,38.3 nM,23.9 nM,,
GUACGUGGACAGAAGGCGACAUGAGGAUCACCCAUGUUGGCUCGGGUACGAGCAAUCCGCGUGAUUGAGGAUAUGUCUGCGGGC,6.25 nM,9.93 nM,,
UCGUGUAUAGAGGAUAUAUUAUUUUUUUUAACAAUAGAAGGCUAAACAUGAGGAUCACCCAUGUAUUUUUUUUU,31.4 nM,44 nM,,
CGUCUGUGAGGAUAUGGUGUCGUUUACAUGAGGAUCACCCAUGUUUCAUGGGACUAGAGACUAGAAGGUACUGACG,314 nM,413 nM,,
GCUAGGAGUGUGAGGAUAUGCUGUACCUUGGUACAGCAGAAGGCACAUGAGGAUCACCCAUGUGAAGACCUAGC,25.9 nM,151 nM,,
UUUUAUUGCAAGGAUAUGCAAAUUAUUAUUAAUGCAGAAGGUGCUACAUGAGGAUCACCCAUGUUUCUGGGUUU,98.2 nM,308 nM,,

Sequence,apparent Kd [1],apparent Kd [2],apparent Kd [3],apparent Kd [4]
UUGCAGUCGUCAGGAUAUAGUAUUACGGCCUUUCAUUUCUUCAUACAUGAGGAUCACCCAUGUCGCUAGAAGGGCUUAUCGCUU,14.8 nM,13.2 nM,,
AGUGUGUGGCAGGAUAUUCUGUUGGUUAGGACAGAAGAAGGGUCUACAUGAGGAUCACCCAUGUAAGCGGUUGA,251 nM,428 nM,,
GACAUGUGAGGAUAUCUGAUGUCUAACUUCGGUUAGACAUCAGAGAAGGCACAUGAGGAUCACCCAUGUCUGUC,194 nM,232 nM,,
UUAUGUCGCGUAGGAUAUCAUUAGAUUUGUAAUUUAAUUGUAAUUUCGAUAUGAGAAGGACGUACACAUGAGGAUCACCCAUGU,16.4 nM,14.2 nM,,
AGCUACGUUUCGUAGCAGUGUCAUCGAGAAGGCCCUUACGUGACAACAUGAGGAUCACCCAUGUGGGAGGAUAUCGAUGAUACA,,,11.8 nM,11.5 nM
ACUAGAUGAGGAUAUGCAUAUUUUCGUGUUCUUCUAGGUUAACAUGAGGAUCACCCAUGUAGAAGGCGUCUAUC,22.2 nM,39.7 nM,,
GUGUGAAUAAGAGGAUAUAUACAACAUGAGGAUCACCCAUGUACCCGUGUAGUAGAAGGUUUGUUUUUAUAUAAUAUUAUAUUU,,,27.4 nM,22.8 nM
GGUGCGUAUGUGAGGAUAUGCUGGUCCUUGGAUCGGCAGAAGGUACAUGAGGAUCACCCAUGUGGUGUCGUUCU,382 nM,251 nM,,
GGGUGACAUGAGGAUCACCCAUGUCAGGAUAUGGGUUUGGGCCCGAAAGGGCCCGGGCCCAGAAGGGACUGCCC,50.9 nM,96.4 nM,,
AUAAUUAAUGCAGGAUAUCAGCACGUGUAGUGCUGAGAAGGGCACAUGAGGAUCACCCAUGUGAUCAAUUAAUAUUAAUAUUAU,61 nM,275 nM,,
GUCGGAAACGACAAUGAUAGGACUGAGGAUAUACAUAAAUAAAUCCUUACAUGAGGAUCACCCAUGUAGAAGGCAGUCCUAUCU,47.2 nM,590 nM,,
ACAUGAGGAUCACCCAUGUUGAAUGAGGAUAUUUGACUGCGCAUGAGGUUCUCCCAUGUUCAACCGGAGAAGGUAUUAAUAAUU,,,267 nM,160 nM
AUCAGCUCGUCAGGAUAUACGUCACUGCGUCAGCAGUGUGGUAAGAUCACAUGAGGAUCACCCAUGUAGAAGGGUCGAGCUGAU,17.7 nM,349 nM,,
UGCCUUUGAGGAUAUACAUUGAAUUUGAUUCAUGUAAAACUACAUGAGGAUCACCCAUGUAGAAGGCAAGGGCU,18.7 nM,27.7 nM,,
GUAGCUAUCGGAGGAUAUCCUCAGCGGAAACGCACAUGAGGAUCACCCAUGUAAAUAAAUAAUUAAGAGAAGGCCGAUAGCUAC,,,706 nM,55 nM
AUGGUUGUCGAGGAUAUGCACCGGCUCGCUGACGCAGAAGGCGACACAUGAGGAUCACCCAUGUCGGUUCGCGU,22.4 nM,51.4 nM,,
CGGUCUUGCAACUAUUUGUUUCACAUGAGGAUCACCCAUGUCAGAAGGAGGUGCAUAUAUUAGACCUAGGAUAUGACGUGUAAA,9.79 nM,28.4 nM,,
UGGAAUUGCGAGAAGGACAUGAGGAUCACCCAUGUAGGAUAUCGACCUAGGUGCAGAUCGUUAUAGGAUCUCUUCGCUUCUAGG,,,16.7 nM,7.14 nM
GUCAGCUCGUGAGGAUAUACAUGUGCUGGAAACAGCACUAUUAAGUUCACAUGAGGAUCACCCAUGUAGAAGGCACGAGCUGAU,15.7 nM,20.3 nM,,
GCUGCAUAGUCAGGAUAUGCAAAGUAAUGUAUGGAAACAUACAUUACAACAUGAGGAUCACCCAUGUAGAAGGGACUGUGCAGU,13.9 nM,12.2 nM,,
GUAUGAGCGAUAGGAUAUACUGAGAUUGAAUGGGUAGAAGGAUCUCUUGUGGGAAAGACAUGAGGAUCACCCAUGUCACGGGCC,,,122 nM,130 nM
AAUUAAGAUCAAGGAUAUCACGUCGAAUAGACGUGAGAAGGUGAUCCAUACAUGAGGAUCACCCAUGUAUAACAUGAAUUAAUU,,,923 nM,170 nM
ACAUGAGGAUCACCCAUGUAUACAUAGGAUAUUGGUGAUCAGGGAUGUUUUACAGGAUAUGUCUGCGAGAAGGAUGCAAGUACA,,,352 nM,151 nM
CCGAUAAUGUAGGAUAUCGUAUCGGAAACGAUACGAGAAGGGCAAACAUGAGGAUCACCCAUGUUCCUUAACGG,17.4 nM,18.5 nM,,
UGGUACAUGGGAGGAUAUGGUGUAGACACAUGAGGAUCACCCAUGUCGAUGGAGACAUCGGAGAUCCAGAAGGCCCAUGUACCU,,,503 nM,24 nM
CAAAAUUGUGCAGGAUAUGCAGUUUGAUGGGCCUGUGGGAGAACAUGAGGAUCACCCAUGUGCUUGCAGAAGGGCACAAGCGAA,103 nM,419 nM,,
GCGAUUAAGUAGAAGGUACGAUAUAUAUCAUUGUAAGGAUAUACUUACAUGAGGAUCACCCAUGUUAAAGGUUAUAAUAAUCGC,,,94.6 nM,28 nM
